# DDE Tn6 FP inh: DD(E)-Tn6 binding inhibition, primary FP screen; P02675; Fibrin DD(E) TRITC-Tn6 fluorescence polarization displacement; inhibition, % at 8.3 µM; 370,000 compounds, 0.21% hits;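 active = inhibition above a per-campaign cutoff: mean of compounds within control limits plus 3 SD, cut at about 15% in these data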;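 note: 0% = median of all compound wells on the plate and 100% = blocking peptide control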
# C-LANA FP: inhibitors of KSHV LANA C-terminal domain DNA binding | MBP-C-LANA/FAM-LBS DNA binding, fluorescence polarization | inhibition, % at 9 µM | 340,000 compounds, 0.078% hits | AID 504423;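 active = highest replicate inhibition at or above 60% at 9 µM, even if other replicates fall short; inactive = all replicates below 60% inhibition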;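 note: 0% = neutral control wells and 100% = 4 µM acridine orange control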
# Keap1 Nrf2 FP: inhibitors of human Keap1-Nrf2 protein-protein interaction | Q14145 | Keap1 Kelch-Nrf2 peptide fluorescence polarization, 1536-well | inhibition, % at 9.4 µM | 340,000 compounds, 0.15% hits; in the data active = inhibition above about 12%;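 note: human Keap1 Kelch domain with fluorescein labeled Nrf2 9mer peptide probe; 0% = neutral control wells and 100% = peptide positive control; higher means more block of Keap1 binding to Nrf2 peptide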
# Target sequence (Q14145 whole entry, looked up, the tested form may be a part): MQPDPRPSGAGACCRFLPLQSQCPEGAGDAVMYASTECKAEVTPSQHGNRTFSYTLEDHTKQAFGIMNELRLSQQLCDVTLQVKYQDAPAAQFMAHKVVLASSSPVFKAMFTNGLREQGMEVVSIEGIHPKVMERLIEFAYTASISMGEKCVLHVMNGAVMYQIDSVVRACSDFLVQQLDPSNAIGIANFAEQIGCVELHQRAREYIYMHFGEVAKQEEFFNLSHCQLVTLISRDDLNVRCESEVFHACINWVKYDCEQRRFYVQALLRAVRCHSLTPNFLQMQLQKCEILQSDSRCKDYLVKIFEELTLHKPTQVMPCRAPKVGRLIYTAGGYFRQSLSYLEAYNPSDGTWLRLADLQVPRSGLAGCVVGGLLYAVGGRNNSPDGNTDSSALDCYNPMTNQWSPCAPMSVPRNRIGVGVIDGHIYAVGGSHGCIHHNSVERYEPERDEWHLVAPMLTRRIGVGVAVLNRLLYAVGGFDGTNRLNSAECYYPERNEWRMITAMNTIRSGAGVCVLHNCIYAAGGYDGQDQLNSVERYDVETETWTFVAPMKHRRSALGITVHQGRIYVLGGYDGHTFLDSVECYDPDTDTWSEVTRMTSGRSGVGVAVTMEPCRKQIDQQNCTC
# cardiac RTF act: cardiac RTF calcium sensitization; P19429+P45379; IANBD-labeled TnC RTF fluorescence at EC20 calcium; 0% EC20 calcium, 100% full calcium; activation, % at 7.2 µM; 340,000 compounds, 0.24% hits;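 active = activation above the mean over all tested compounds plus 3 SD, cut at about 30% in these data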;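 note: rise in fluorescence read as greater calcium sensitivity of cardiac thin filaments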
# DDE Tn7 FP inh: disrupts Tn7 cyclic peptide binding to fibrin D-Dimer-E complex | P02675 | FP displacement of FITC-Tn7 peptide from fibrin DD(E); 0% = median of compound wells per plate | inhibition, % at 8.3 µM | 370,000 compounds, 0.13% hits | AID 720508;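 active = inhibition above the mean of compounds falling within the control limits plus 3 SD of them, cut at about 14% in these data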;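 note: 0% = plate median of compound wells and 100% = 10 µM Aha-Tn7 peptide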
#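 Assay system: Human clot-derived fibrin DD(E) complex | Buffer or medium: Tris/NaCl/CaCl2 buffer, pH 7.8 | Repeats: One replicate per compound | Benchmarks: Aha-Tn7 high control | Measure: % inhibition scaled between sample-field median and high-control FP | Schedule: 10 min plus 3 h, room temperature | Signal: Fluorescence polarization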
# RTF Ca sens inh: cardiac RTF calcium desensitization. IANBD-labeled cardiac RTF, Ca2+ fluorescence. 340,000 compounds, 0.12% hits. inhibition, % at 7.15 µM;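 active = inhibition above the mean inhibition of all tested compounds plus 3 SD, cut at about 17% in these data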;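 note: assay run at fixed EC70 calcium of 1.6 mM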
# DDE Tn6 FP ctr: counter-screen for inhibitors of Tn6 peptide binding to fibrin DD(E); shares compounds with DDE Tn6 FP inh; TRITC-Tn6 fluorescence polarization displacement; 0% = median of compound wells, not DMSO; inhibition, % at 8.3 µM; 680 compounds, 2% hits; AID 720621;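 active = inhibition above the mean of test compounds lying between the control limits plus 3 SD of those, cut at about 14% in these data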;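 note: 0% = median of compound wells and 100% = wells with Aha-Tn7 blocking peptide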
# Tn6 DDE conf: confirmation of inhibitors of Tn6 binding to human fibrin DD(E) | FP displacement of TRITC-Tn6 peptide from DD(E); 0% = per-plate median of test wells | shares compounds with DDE Tn6 FP inh | inhibition, % at 8.3 µM | 680 compounds, 10% hits;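 active = inhibition above the mean of compounds lying within the control limits plus 3 SD, cut at about 16% in these data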;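 note: 100% = high control wells holding a competing inhibitor peptide at 10 µM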
# * marks the source's active call; other numbers are inactive results; i = inactive; · = not tested or not shown; + = active, no number. Only some compounds are listed: those with a hit (about 0.73% of all), similar ones and a draw of the others.
SMILES,DDE Tn6 FP inh,C-LANA FP,Keap1 Nrf2 FP,cardiac RTF act,DDE Tn7 FP inh,RTF Ca sens inh,DDE Tn6 FP ctr,Tn6 DDE conf
CCN(CC)CCCNC(=O)C1c2ccccc2C(=O)N(CCOC)C1c1ccc(F)cc1 (centres undefined),3.3,-1.3,-4.7,5.1,-3.0,-11.8,·,·
CCC(C)c1ccccc1NC(=O)CN1CCN(C/C=C/c2ccccc2)CC1 (centres undefined),15.8*,0.4,7.8,4.9,-3.6,-8.2,-5.2,-6.1
Cc1cccc(-c2cc(N3CCCN(C)CC3)n3nccc3n2)c1,16.2*,·,·,·,2.9,·,-0.4,8.3
CCCCNC(=O)C[C@H]1C[C@@]2(C(=O)OC)C(=C[C@H](C3CCCC3)O[C@@H]2C)N(CCc2ccc(OC)c(OC)c2)C1=O,2.1,·,·,·,-4.7,·,·,·
CCC(C)(C)n1nnnc1C(c1cc2ccc(OC)cc2[nH]c1=O)N1CCc2ccccc21 (centres undefined),-5.4,1.4,-5.9,7.0,0.1,1.1,·,·
Cc1cc2cc(CNC(=O)c3ccco3)ccc2n1C,26.8*,2.9,-6.0,8.1,-5.2,-5.0,6.5,-0.1
Cc1cc(NC(=O)CSc2ccc(-c3nc4cc(C)c(C)cc4[nH]3)cn2)no1,·,0.1,2.8,2.5,·,-7.9,·,·
Cc1nc2ccc(N)cc2s1,15.3*,-0.3,-6.6,-0.4,-1.8,-1.9,-5.2,-8.7
CCOC(=O)C1=C(C)NC(C)=C(C(=O)OC)C1c1cccc([N+](=O)[O-])c1 (centres undefined),-5.8,0.4,-4.1,8.7,-7.3,9.3,·,·
Cc1ccc(S(=O)(=O)CCC(=O)OCCOc2cccc(Br)c2)cc1,15.4*,0.4,0.0,-3.6,-5.3,3.0,6.9,8.2
Cc1cccc(NC(=O)c2c([N+](=O)[O-])cnn2C)c1,-6.9,-0.5,-5.2,-8.9,2.1,-6.6,·,·
CC(=O)OCCn1c(C)[n+](CCOC(C)=O)c2cc(Cl)c(Cl)cc21,-3.4,0.7,-7.1,6.2,-0.3,-8.7,·,·
COc1ccccc1NS(=O)(=O)c1cccc(NC(=O)Nc2cccc(Cl)c2)c1,43.4*,0.1,-7.8,-3.3,4.9,-7.7,8.7,16.7*
Cc1cc2nc3ccc(=[N+](C)C)cc-3sc2cc1N,·,-41.2,-2.6,-0.1,·,-5.1,·,·
O=C(O)c1cn(-c2ccc(N3CCCC3)c(F)c2)c2c(F)c(F)c(F)cc2c1=O,17.8*,1.3,0.6,-1.2,1.3,-1.9,-1.7,-4.0
O=C(NCCCN1CCc2ccccc2C1)Nc1ccc(Br)cc1,10.7,-0.6,-1.4,4.0,-1.5,-16.5,·,·
CC1CC(C)CN(S(=O)(=O)c2ccc3c(c2)oc(=O)n3CC(=O)N(C)Cc2ccccc2)C1 (centres undefined),15.2*,-1.0,-1.6,1.1,2.7,-12.6,0.5,-4.2
CCn1c(=N)n(CC(O)c2ccco2)c2ccccc21 (centres undefined),-1.8,1.8,-2.9,3.7,8.5,3.1,·,·
CN1C(=O)/C(=C/c2coc3ccc(O)cc3c2=O)SC1=S,7.6,-0.5,-4.5,0.1,-4.3,-11.1,·,·
C[C@@H]1OC(C2CCCCC2)N(C)[C@H]2C[C@H]3c4[nH]c5c(-c6ccccc6)cccc5c4CCN3C(=O)[C@@H]12 (some centres undefined),-1.9,·,·,·,3.4,·,·,·
Cc1cc(O)ccc1N/C=C1\CCCC1=O,29.6*,2.0,-4.6,3.7,-1.2,4.4,2.9,-2.1
N#CC(C#N)=C1C=C2C=C(N3CCCCCC3)CCC2CC1 (centres undefined),18.5*,-13.8,-260.3,+,-7.0,i,53.3*,10.4
Cn1c(=O)c(Oc2ccc(Cl)cc2)c(O)c2ccccc21,0.7,1.6,-2.1,-6.3,-8.5,6.4,·,·
Cc1ccc(O)c(N=Nc2ccccc2)n1,16.0*,-0.2,2.9,-0.9,-4.3,6.8,0.9,0.9
Cn1c(=O)n(C)c2cc(N3CCCC3)c(NC(=O)c3cccc(F)c3)cc21,15.4*,-0.5,-2.4,0.0,6.0,-1.6,5.5,1.3
SMILES,DDE Tn6 FP inh,C-LANA FP,Keap1 Nrf2 FP,cardiac RTF act,DDE Tn7 FP inh,RTF Ca sens inh,DDE Tn6 FP ctr,Tn6 DDE conf
CO/N=C(\CCC(=O)O)c1cccs1,16.2*,-1.0,-1.0,-4.1,5.5,0.7,0.2,-3.8
Nc1nc(-c2ccccc2)c(-c2ccccc2)n1N,6.7,-1.6,-4.7,14.7,-1.8,-35.0,·,·
CC(C)(C)n1nnnc1C(c1cccc(C#N)c1)N1CCN2CCCC2C1 (centres undefined),-6.7,1.0,3.2,3.7,10.4,0.7,·,·
Cc1c(Cc2ccccc2)c(=O)oc2cc(OCC(=O)N3CCC(C(N)=O)CC3)ccc12,17.7*,0.0,3.9,-1.9,5.3,-4.5,1.0,1.7
Oc1ccc(C23CCCC2C2(CCCC2)c2ccc(O)cc2O3)c(O)c1 (centres undefined),5.5,-0.1,0.1,2.6,0.3,5.5,·,·
COC(=O)[C@@]12C[C@@H](CC(=O)N3CCCC3)C(=O)N(Cc3ccco3)C1=CCC(C)(C)C2,-1.3,·,·,·,1.2,·,·,·
O=C1Nc2ccccc2-n2nnnc2C1N1CCN(CCN2CCOCC2)CC1 (centres undefined),1.9,·,·,·,-4.5,·,·,·
COc1ccc(NC(=O)CC(C)(C)C)c([N+](=O)[O-])c1,16.2*,1.9,-2.7,1.6,4.5,-5.8,5.3,1.5
COc1ccc(NC(=O)C(c2cc3c(cc2[N+](=O)[O-])OCO3)N(C)Cc2ccccc2)cc1 (centres undefined),31.0*,-0.4,-1.6,-11.0,0.6,-9.4,2.2,1.2
NNC(=O)CP(=O)(c1ccccc1)c1ccccc1,-2.5,0.7,-3.9,4.9,6.6,2.2,·,·
Nn1c(SCC(=O)N2CCOCC2)nnc1-c1cc(-c2ccc(F)cc2)n[nH]1,15.9*,·,·,·,6.0,·,-6.1,-12.6
CCC(=O)N1CCCC1(C)C(=O)Nc1ccc2nc(C)ccc2c1 (centres undefined),4.3,·,·,·,-9.6,·,·,·
Cc1onc(-c2ccccc2Cl)c1C(=O)NCc1ccc2c(c1)cc(C)n2C,21.7*,0.3,-2.4,1.8,-1.7,-4.1,2.7,1.0
COc1cc2c(cc1[N+](=O)[O-])-c1ccc([N+](=O)[O-])cc1C2,-3.6,·,·,·,4.8,·,·,·
CCC(C)(C(=O)NC1CCCCC1)N(C(=O)Cc1cccs1)c1ccccc1 (centres undefined),15.5*,1.7,-1.1,5.9,-0.4,-1.0,0.8,1.6

# From PubChem BioAssay
